Experimental data taken from ChEMBL document CHEMBL1149155, “Development of a new radioligand, N-(5-fluoro-2-phenoxyphenyl)-N-(2-[18F]fluoroethyl-5-methoxybenzyl)acetamide, for pet imaging of peripheral benzodiazepine receptor in primate brain” (J Med Chem, 2004).

What was measured:
Translocator protein [1] = biological target: Translocator protein (Rattus norvegicus, UniProt P16257); test: In vitro inhibition of [11C]2 binding to Peripheral benzodiazepine receptor (PBR) in rat brain; assay type: tissue-based
Translocator protein (Rattus norvegicus, UniProt P16257), sequence (P16257 whole entry, looked up): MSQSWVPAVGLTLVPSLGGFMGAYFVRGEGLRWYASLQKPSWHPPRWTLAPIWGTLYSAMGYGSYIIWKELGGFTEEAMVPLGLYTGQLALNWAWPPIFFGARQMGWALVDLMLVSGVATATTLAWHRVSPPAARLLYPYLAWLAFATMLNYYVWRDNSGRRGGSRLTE

Mus musculus [2] = organism: Mus musculus; test: Compound was tested for radioactivity level in mice adrenal glands (Compound is radiolabeled); assay type: ADME, organism-based, Adrenal gland; details: in vivo
Procedure, shortened: (§1)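 Male ddY mice (30–40 g, 9 weeks) given 18F-ligand in saline (average 8 MBq) via tail vein; four per time point killed at 5, 15, 30, 60, 120 min. Brain, liver, lung, heart, kidney, adrenal, bone and blood weighed and gamma-counted; decay-corrected %ID/g wet tissue.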

[3] = Half life was determined; assay type: ADME; details: rat
Mus musculus [4] = organism: Mus musculus; test: Compound (0.09% dose/g) was tested for accumulation in mice bone (Compound is radiolabeled) after 120 min; No increase; assay type: ADME, organism-based, Bone element; details: in vivo, 2 h; procedure, shortened: as §1
Mus musculus [5] = organism: Mus musculus; test: Compound was tested for radioactivity level in mice heart (Compound is radiolabeled); assay type: ADME, organism-based; details: in vivo; procedure, shortened: as §1
[6] = Partition coefficient of the compound; assay type: physicochemical; details: octanol/water
Procedure, shortened: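 LogD measured by shake-flask partition between phosphate buffer (pH 7.4) and octanol; mean of n = 3.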

Mus musculus [7] = organism: Mus musculus; test: Compound was tested for radioactivity level in mice lungs (Compound is radiolabeled); assay type: ADME, organism-based; details: in vivo; procedure, shortened: as §1
Mus musculus [8] = organism: Mus musculus; test: Compound was tested for radioactivity level in mice kidney (Compound is radiolabeled); assay type: ADME, organism-based; details: in vivo; procedure, shortened: as §1
[9] = biological target: GABA-A receptor; anion channel; test: In vitro inhibition of [11C]flumazenil binding to GABA-A central benzodiazepine receptor of rat brain
Procedure, shortened: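 Rat brain sagittal cryosections (20 μm, male Sprague-Dawley) preincubated 20 min at 25 °C in 50 mM Tris-HCl pH 7.4, then incubated 30 min at 37 °C with [11C]flumazenil (1 nM) and compound 0.1–1000 nM; nonspecific binding defined with 10 μM flumazenil. Cerebellum radioactivity read by imaging plate; probit-derived IC50 converted to Ki; n = 3.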

[10] = biological target: GABA-A receptor; anion channel; test: Inhibition of [11C]flumazenil binding to GABA-A central benzodiazepine receptor of monkey brain
Translocator protein [11] = biological target: Translocator protein (Homo sapiens, UniProt P30536); test: Binding affinity for Peripheral benzodiazepine receptor compared to [11C]2 in monkey brain (No affinity); set-up: species or system Cercopithecidae; details: target entry is the homologue from another species
Translocator protein (Homo sapiens, UniProt P30536), sequence (P30536 whole entry): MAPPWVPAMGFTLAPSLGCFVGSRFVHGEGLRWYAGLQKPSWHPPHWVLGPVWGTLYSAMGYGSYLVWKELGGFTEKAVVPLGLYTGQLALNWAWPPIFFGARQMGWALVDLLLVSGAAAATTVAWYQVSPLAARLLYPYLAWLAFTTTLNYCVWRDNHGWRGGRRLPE

Mus musculus [12] = organism: Mus musculus; test: Compound was tested for radioactivity level in mice brain (Compound is radiolabeled); 2.2-4.9% ID/g; assay type: ADME, organism-based; details: in vivo; procedure, shortened: as §1
Mus musculus [13] = organism: Mus musculus; test: Compound (0.31% dose/g) was tested for accumulation in mice bone (Compound is radiolabeled) after 30 min; Low increase; assay type: ADME, organism-based; details: in vivo, 0.5 h; procedure, shortened: as §1

Ki (Translocator protein [1])	Radioactivity level (Mus musculus [2])	T1/2 [3]	Activity (Mus musculus [4])	Radioactivity level (Mus musculus [5])	logD [6]	Radioactivity level (Mus musculus [7])	Radioactivity level (Mus musculus [8])	Ki [9]	IC50 [10]	IC50 (Translocator protein [11])	Radioactivity level (Mus musculus [12])	Activity (Mus musculus [13])	Compound
0.16 nM					3.65			> 1000 nM					COc1ccc(OC)c(CN(C(C)=O)c2cc(F)ccc2Oc2ccccc2)c1
					2.78			> 1000 nM					CCC(C)N(C)C(=O)c1cc2ccccc2c(-c2ccccc2Cl)n1 (stereo not drawn) [PK-11195]

Second part, the compound before the results:

Compound	Ki (Translocator protein [1])	Radioactivity level (Mus musculus [2])	T1/2 [3]	Activity (Mus musculus [4])	Radioactivity level (Mus musculus [5])	logD [6]	Radioactivity level (Mus musculus [7])	Radioactivity level (Mus musculus [8])	Ki [9]	IC50 [10]	IC50 (Translocator protein [11])	Radioactivity level (Mus musculus [12])	Activity (Mus musculus [13])
COc1ccc(OCF)c(CN(C(C)=O)c2cc(F)ccc2Oc2ccccc2)c1	0.17 nM	> 5%	1.83 h	5.6%	> 5%	3.7	> 5%	> 5%	> 1000 nM				
CC(=O)Nc1cc(F)ccc1Oc1ccccc1										> 10000 nM	Not Active		
COc1ccc(OCCOS(=O)(=O)c2ccc(C)cc2)c(CN(C(C)=O)c2cc(F)ccc2Oc2ccccc2)c1	18.1 nM					4.65			> 1000 nM				
COc1ccc(OCI)c(CN(C(C)=O)c2cc(F)ccc2Oc2ccccc2)c1	4.8 nM					4.02			> 1000 nM				
COc1ccc(OCCF)c(CN(C(C)=O)c2cc(F)ccc2Oc2ccccc2)c1	0.078 nM	> 5%	1.83 h	Not Active	> 5%	3.81	> 5%	> 5%	> 1000 nM			< 4.9%	Partially active
